These results are taken from ChEMBL document CHEMBL4028868, “Click-Chemistry-Mediated Synthesis of Selective Melanocortin Receptor 4 Agonists” (J Med Chem, 2017).

A word on the Emax: it is the maximal effect, on the per cent scale that the assay sets. As a reminder, the EC50 is the midpoint of the concentration-response curve.

Assay [1] addresses T1, Melanocortin receptor 5 (Homo sapiens, UniProt P33032). In words: Agonist activity at EYFP-fused human MC5R expressed in HEK293 cells after 16 to 20 hrs by CRE-driven reporter assay relative to alpha-MSH. Format: functional, cell-based. The method, boiled down:
(§1)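 HEK293 monoclonal lines carrying a single receptor/9×CRE-d2EYFP construct, selected with puromycin and FACS-sorted, kept in low-fluorescence DMEM. EYFP imaged with bright-field images, normalized to cell coverage, corrected for unstimulated cells and scaled to α-MSH maximum. Four-parameter fit constrained to minimum 0, at least three independent experiments.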
A general note: A reporter such as luciferase makes a cellular process visible.

The target of assay [2] is T2, Melanocortin receptor 3 (Homo sapiens, UniProt P41968). Put plainly: Agonist activity at EYFP-fused human MC3R expressed in HEK293 cells after 16 to 20 hrs by CRE-driven reporter assay relative to alpha-MSH. Format: functional, cell-based. The method, boiled down: as §1
Assay [3] deals with T2, Melanocortin receptor 3. In words: Agonist activity at EYFP-fused human MC3R expressed in HEK293 cells after 16 to 20 hrs by CRE-driven reporter assay. Format: functional, cell-based. An outline of the steps: as §1
Assay [4] is filed under the species Homo sapiens. In words: Selectivity ratio of EC50 for EYFP-fused human MC3R expressed in HEK293 cells to EC50 for EYFP-fused human MC4R expressed in HEK293 cells. Format: cell-based.
Assay [5] addresses T1, Melanocortin receptor 5. In words: Agonist activity at EYFP-fused human MC5R expressed in HEK293 cells after 16 to 20 hrs by CRE-driven reporter assay. Format: functional, cell-based. An outline of the steps:
as §1

Assay [6] has as its target T3, Melanocortin receptor 4 (Homo sapiens, UniProt P32245). Put plainly: Agonist activity at EYFP-fused human MC4R expressed in HEK293 cells assessed as increase in cAMP accumulation after 30 mins by luminescent enzymatic complementation based assay. Format: functional, cell-based. In general terms: Cyclic AMP is a second messenger, typically raised through Gs and lowered through Gi signalling.

In assay [7] the target is T3, Melanocortin receptor 4. In words: Agonist activity at EYFP-fused human MC4R expressed in HEK293 cells after 16 to 20 hrs by CRE-driven reporter assay. Format: functional, cell-based.

T2 sequence (P41968 whole entry, the tested form may be a part): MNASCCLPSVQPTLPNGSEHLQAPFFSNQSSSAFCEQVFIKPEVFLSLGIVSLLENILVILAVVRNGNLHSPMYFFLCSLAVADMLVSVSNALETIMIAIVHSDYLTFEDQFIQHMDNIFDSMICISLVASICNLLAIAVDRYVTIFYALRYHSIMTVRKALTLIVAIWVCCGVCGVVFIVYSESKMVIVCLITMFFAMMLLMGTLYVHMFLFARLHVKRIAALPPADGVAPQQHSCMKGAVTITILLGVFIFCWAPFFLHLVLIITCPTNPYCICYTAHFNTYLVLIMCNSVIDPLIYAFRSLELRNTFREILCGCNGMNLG
T1 sequence (P33032 whole entry, the tested form may be a part): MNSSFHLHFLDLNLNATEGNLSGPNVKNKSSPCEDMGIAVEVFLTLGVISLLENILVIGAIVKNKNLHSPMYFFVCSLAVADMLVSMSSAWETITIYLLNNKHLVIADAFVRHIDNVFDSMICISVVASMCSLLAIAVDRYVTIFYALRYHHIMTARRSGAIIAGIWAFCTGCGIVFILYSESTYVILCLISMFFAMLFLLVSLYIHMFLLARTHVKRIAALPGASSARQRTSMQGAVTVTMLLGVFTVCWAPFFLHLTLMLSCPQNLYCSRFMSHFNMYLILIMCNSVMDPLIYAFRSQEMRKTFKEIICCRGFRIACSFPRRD
T3 sequence (P32245 whole entry, the tested form may be a part): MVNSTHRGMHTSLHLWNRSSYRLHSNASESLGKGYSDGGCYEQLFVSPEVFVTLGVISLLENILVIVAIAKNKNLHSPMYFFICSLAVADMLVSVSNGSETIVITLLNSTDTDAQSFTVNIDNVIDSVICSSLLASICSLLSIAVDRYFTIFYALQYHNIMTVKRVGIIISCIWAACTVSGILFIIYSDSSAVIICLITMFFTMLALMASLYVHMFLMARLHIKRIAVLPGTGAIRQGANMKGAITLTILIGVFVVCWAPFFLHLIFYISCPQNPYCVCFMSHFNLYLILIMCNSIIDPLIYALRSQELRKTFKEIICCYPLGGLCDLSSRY

Regarding `CSCC[C@H](NC(=O)[C@@H]1Cc2cn(nn2)C[C@H](NC(=O)[C@@H](N)CCCCN)C(=O)N[C@@H](Cc2cnc[nH]2)C(=O)N[C@H](Cc2ccccc2)C(=O)N[C@@H](CCCNC(=N)N)C(=O)N[C@@H](Cc2c[nH]c3ccccc23)C(=O)N1)C(=O)O`, the Emax in assay [1] is 120%; in assay [2], 105%. The EC50 came to 0.123 µM in assay [3], 0.299 µM in assay [5], 0.0092 µM in assay [6] and 0.0018 µM in assay [7]. Moreover, in assay [4], the Ratio EC50 stood at 70.
